Records with an inconclusive call do not appear. The source made the active and inactive calls.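 How the source made its calls: active means growth-lowering compounds whose fitted AC50 is at most ten times their top valid dose; inconclusive means flat fit with 30 to 70% inhibition, or unreliable fit; inactive means the rest.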 Some results are limits rather than exact numbers.

Tested on in the first experiment: not listed separately
Nature of the experiment: antifungal activity against resistant Candida strain – CaCi-8, with fluconazole, powder samples, set 10, dose response (AID 504504). To be noted: C. albicans CaCi-8 + fluconazole, Alamar Blue growth, 48 h; at 26 µM (top of the series). The procedure, abridged: (§1)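 Assay system: Candida albicans CaCi-8, a fluconazole-resistant clinical strain; quantity: inoculum OD600 0.00015; medium: defined RPMI 1640 medium with MOPS, glucose, uridine; timing: 48 h exposure at 37 °C unshaken, dye 2 h RT; technique: Alamar Blue fluorescence, excitation 544 nm, emission 590 nm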
On the technique in general: Resazurin is reduced to fluorescent resorufin, in cell work by metabolically active cells.
As to `CC1CCN(CCn2c3ccccc3c3nc4n(c(=O)c32)CCS4)CC1`, the activity change, negative = growth inhibition was -17.5% (inactive). Same read-out and setting: as for `COC(=O)n1nc(-c2ccccc2)c2ccccc21`, the figure is 11.4% (inactive); as for `COC(=O)Cn1nc(C(C)(C)C)c2ccccc21`, -4.79% (inactive). Same read-out and setting: then `O=C(Cn1c2ccc(F)cc2c2nc3n(c(=O)c21)CCS3)N1CCC(F)(F)CC1`, with 60.6% (inactive). Regarding `O=C(Cn1c2ccc(F)cc2c2nc3n(c(=O)c21)CCS3)N1CCC(F)(F)C1`, the activity change, negative = growth inhibition was 32% (inactive).

For `O=C(O)Cn1c2ccc(F)cc2c2nc3n(c(=O)c21)CCS3`, the activity change, negative = growth inhibition was -8.94% (inactive). The same measure, in the same setting: then `O=C(Cn1c2ccc(F)cc2c2nc3n(c(=O)c21)CCS3)N1CC=CC1`, with 65% (inactive); and `COC(=O)Cn1nc(-c2cnco2)c2ccccc21`, with -17.4% (inactive). For the compound `O=C(O)Cn1c2ccccc2c2nc3n(c(=O)c21)CCS3`, the activity change, negative = growth inhibition was -4.73% (inactive). Take `COC(=O)Cn1nc(C2CC2)c2ccccc21`: the activity change, negative = growth inhibition was -23.8% (inactive). In the case of `CCc1nn(CC(=O)OC)c2ccccc12`, the activity change, negative = growth inhibition was -7.82% (inactive). As for `O=C(Cn1c2ccc(F)cc2c2nc3n(c(=O)c21)CCS3)N1CCCC1`, the activity change, negative = growth inhibition is 15.4% (inactive).

A further experiment deals with C. albicans CaCi-8 + fluconazole, Alamar Blue growth, 48 h. The experiment is described as above.
Conditions: not given
A digest of the protocol:
as §1
As a reminder, the AC50 is the concentration at which the activity in the assay is half-maximal. With `O=C(Cn1c2ccccc2c2nc3n(c(=O)c21)CCS3)N1CC=CC1`, the AC50 is 2.02 µM. Same read-out and setting: as for `COC(=O)Cn1nc(-c2cccc(C)c2)c2ccccc21`, the figure is 0.702 µM. Turning to `COC(=O)Cn1c2ccc(F)cc2c2nc3n(c(=O)c21)CCS3`, the AC50 was 2.99 µM. The same measure, in the same setting: then `c1ccc(-c2nn(Cc3nnco3)c3ccccc23)cc1`, with 21.8 µM.

Turning to `COC(=O)Cn1nc(C2CCCCC2)c2ccccc21`, the AC50 is 3.44 µM. Still for that read-out and setting: as for `O=C(Cn1c2ccccc2c2nc3n(c(=O)c21)CCS3)N1CCCCC1`, the figure is 2.17 µM; as for `O=C(Cn1c2ccccc2c2nc3n(c(=O)c21)CCS3)N1CCC(F)(F)C1`, 6.69 µM. Same read-out and setting: then `O=C(Cn1c2ccccc2c2nc3n(c(=O)c21)CCS3)N1CCCC1`, with 1.97 µM.

In the case of `COC(=O)Cn1nc(-c2cccc(OC)c2)c2ccccc21`, the AC50 is 0.607 µM. As for `COC(=O)Cn1nc(-c2cscn2)c2ccccc21`, the AC50 was 18.3 µM. Still for that read-out and setting: as for `CC1(O)CN(C(=O)Cn2c3ccccc3c3nc4n(c(=O)c32)CCS4)C1`, the figure is > 26 µM (inactive). The same measure, in the same setting: as for `COC(=O)Cn1nc(-c2cccc(F)c2)c2ccccc21`, the figure is 1.84 µM.

These data come from PubChem BioAssay AID504504 (Broad Institute, 2011).
